Published values from different studies.
Each line is one published result; the experiments were not run side by side.
Medium: plasma

| SMILES | host | route | dose | notes | endpoint | value |
| --- | --- | --- | --- | --- | --- | --- |
| CNC(=O)c1cc(Oc2ccc(NC(=O)Nc3ccc(Cl)c(C(F)(F)F)c3)cc2)ccn1 | male Sprague-Dawley rat | oral | 100 mg/kg | single dose | CL/F | 96.7 mL/min/kg |
| CCOc1c([C@H](C)n2nc(C)c3c(N)ncnc32)cc(Cl)c(F)c1[C@@H]1CNC(=O)C1 | male Sprague-Dawley rat | oral | 2 mg/kg | single dose | CL/F | 10.3 mL/min/kg |
| CNS(=O)(=O)c1ccc(Nc2ncc(C(F)(F)F)c(N3CCC[C@](C)(O)C3)n2)c(C)c1 | rat | intravenous | 2 mg/kg | – | clearance | 31 mL/min/kg |
| C1=C/COCc2cc(ccc2OCCN2CCCC2)Nc2nccc(n2)-c2cccc(c2)COC/1 | rat | oral | 36 mg/kg | – | CL/F | 11700 mL/h |
| C=CC(=O)N1CCC([C@@H]2CCNc3c(C(N)=O)c(-c4ccc(Oc5ccccc5)cc4)nn32)CC1 | Sprague-Dawley rat | oral | 16 mg/kg | – | CL/F | 224 mL/min/kg |
| CCN(CC)Cc1ccc2cc(COC(=O)Nc3ccc(C(=O)NO)cc3)ccc2c1 | male Sprague-Dawley rat | oral | 10 mg/kg | – | CL/F | 20.2 mL/min/kg |
| C[C@H]1Oc2cc(cnc2N)-c2c(nn(C)c2C#N)CN(C)C(=O)c2ccc(F)cc21 | male Sprague-Dawley rat | oral | 10 mg/kg | single dose | CL/F | 66.7 mL/min/kg |
| CNS(=O)(=O)c1ccc(Nc2ncc(C(F)(F)F)c([C@H]3CC[C@@](C)(O)CC3)n2)c(C)c1 | rat | intravenous | 2 mg/kg | – | clearance | 7 mL/min/kg |
| Cc1nc(Nc2ncc(C(=O)Nc3c(C)cccc3Cl)s2)cc(N2CC[C@@H](N)C2)n1 | male Sprague-Dawley rat | intravenous | 1 mg/kg | – | clearance | 135 mL/min/kg |
| [2H]C([2H])([2H])NC(=O)c1cc(Oc2ccc(NC(=O)Nc3ccc(Cl)c(C(F)(F)F)c3)cc2)ccn1 | rat | oral | 40 mg/kg | single dose | CL/F | 2.67 mL/min/kg |
| CC(=O)O[C@@H]1CC[C@@]2(C)[C@@H](CC[C@]3(C)[C@@H]2C(=O)C=C2[C@@H]4[C@@H](C)[C@H](C)CC[C@]4(C)CC[C@]23C)[C@@]1(C)C(=O)O | female Wistar rat | oral | 1 mg/kg | single dose | CL/F | 0.332 mL/min/kg |
| Cc1cc(S(=O)(=O)N[C@]2(C)C[C@H](N3CCN(CC4CCN(c5ccc6c(c5F)n(C)c(=O)n6C5CCC(=O)NC5=O)CC4)CC3)C2)ccc1Nc1ncc(C(F)(F)F)c(N2CCC[C@](C)(O)C2)n1 (some centres unmarked) | rat | intravenous | 2 mg/kg | – | clearance | 145 mL/min/kg |
| Cc1nc(Nc2ncc(C(=O)Nc3c(C)cccc3Cl)s2)cc(N2CC[C@H](O)C2)n1 | male Sprague-Dawley rat | intravenous | 1 mg/kg | – | clearance | 6.83 mL/min/kg |
| Cc1cc(S(=O)(=O)N[C@H]2CC[C@H](CN3CCN(c4cccc(NC5CCC(=O)NC5=O)c4)CC3)CC2)ccc1Nc1ncc(C(F)(F)F)c(N2CCC[C@](C)(O)C2)n1 (some centres unmarked) | rat | intravenous | 2 mg/kg | – | clearance | 43 mL/min/kg |
| CC[C@@H]([C@H](C)O)n1ncn(-c2ccc(N3CCN(c4ccc(OC[C@@H]5CO[C@@](Cn6cncn6)(c6ccc(F)cc6F)C5)cc4)CC3)cc2)c1=O | Sprague-Dawley rat | oral | 40 mg/kg | – | CL/F | 79 mL/min/kg |
| Cc1cc(S(=O)(=O)NC2CC(N3CCN(CC4CCN(c5cccc6c5n(C)c(=O)n6C5CCC(=O)NC5=O)CC4)CC3)C2)ccc1Nc1ncc(C(F)(F)F)c(N2CCC[C@](C)(O)C2)n1 (some centres unmarked) | rat | intravenous | 2 mg/kg | – | clearance | 37 mL/min/kg |
| CC[C@H](C)[C@H](NC(=O)[C@@H]1CCCN1C(=O)CNC(=O)[C@H](Cc1ccccc1)NC(=O)[C@H](CC(N)=O)NC(=O)[C@H](CC(N)=O)NC(=O)[C@H](CO)NC(=O)[C@H](CO)NC(=O)[C@H](Cc1c[nH]cn1)NC(=O)[C@H](CCCNC(=N)N)NC(=O)[C@H](CC(C)C)NC(=O)[C@H](Cc1ccccc1)NC(=O)[C@H](CCC(=O)O)NC(=O)[C@H](C)NC(=O)[C@H](CC(C)C)NC(=O)[C@H](CCCNC(=N)N)NC(=O)[C@H](CCC(N)=O)NC(=O)[C@@H](NC(=O)[C@H](C)NC(=O)[C@@H]1CSSC[C@H](NC(=O)[C@H](CCCCN)NC(=O)CC[C@H](NC(=O)CCCCCCCCCCCCCCCCCCC(=O)O)C(=O)O)C(=O)N[C@@H](CC(N)=O)C(=O)N[C@@H]([C@@H](C)O)C(=O)N[C@@H](C)C(=O)N[C@@H]([C@@H](C)O)C(=O)N1)[C@@H](C)O)C(=O)N[C@@H](CC(C)C)C(=O)N1CCC[C@H]1C(=O)N1CCC[C@H]1C(=O)N[C@H](C(=O)N[C@@H](CC(N)=O)C(=O)N[C@H](C(=O)NCC(=O)N[C@@H](CO)C(=O)N[C@@H](CC(N)=O)C(=O)N[C@H](C(=O)N1CCC[C@H]1C(N)=O)[C@@H](C)O)C(C)C)[C@@H](C)O | male Sprague-Dawley rat | subcutaneous | 30 nmol/kg | single dose | CL/F | 0.112 mL/min/kg |
